What was measured:
[1] = test system: Mus musculus; test: Retention for passive avoidance learning in mice at dose 5.0 mg/kg; format: functional, organism-based; set-up: dose 5 mg/kg
In short: (§1)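 Naive male CF-1 mice (19–21 g at shipment), 20 per dose, each used once. Dosed i.p. as an aqueous solution or methocel suspension 1 h before footshock training, with a saline group run in parallel. At the test, mice were placed on an outside shelf; entering the box within 60 s counted as no retention. Values are percent retention. A day was discarded unless controls scored 65–75%.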

[2] = test system: Mus musculus; test: Retention for passive avoidance learning in mice at dose 20 mg/kg; format: functional, organism-based; set-up: dose 20 mg/kg; in short: as §1
[3] = test system: Mus musculus; test: Retention for passive avoidance learning in mice at dose 80 mg/kg; format: functional, organism-based; set-up: dose 80 mg/kg; in short: as §1
[4] = test system: Mus musculus; test: Retention for passive avoidance learning in mice at dose 1.25 mg/kg; format: functional, organism-based; set-up: dose 1.25 mg/kg; in short: as §1
[5] = test system: Mus musculus; test: Retention for passive avoidance learning in mice at dose 2.5 mg/kg; format: functional, organism-based; set-up: dose 2.5 mg/kg; in short: as §1
[6] = test system: Mus musculus; test: (§2) Compound was tested for cognitive activity by measuring retention for passive avoidance learning in mice at dose 0.63 mg/kg; format: functional, organism-based; set-up: dose 0.63 mg/kg; in short: as §1
[7] = test system: Mus musculus; test: Retention for passive avoidance learning in mice at dose 5 mg/kg; format: functional, organism-based; set-up: dose 5 mg/kg; in short: as §1
[8] = test system: Mus musculus; test: Compound was tested for cognitive activity by measuring retention for passive avoidance learning in mice at dose 0.32 mg/kg; format: functional, organism-based; set-up: dose 0.32 mg/kg
In short: (§3)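 Male CF-1 mice (19–21 g at shipment), 20 per dose group, each used once. Given ip an aqueous solution or methocel suspension 1 h before footshock training, with a saline group run alongside. Retention test: mouse placed on an outer shelf of the box; entering within 60 s scored as not retained. Value is percent retention. Days with control retention outside 65–75% were discarded.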

[9] = test system: Mus musculus; test: as §2; format: functional, organism-based; set-up: dose 0.63 mg/kg; in short: as §3; remark: listed apart in the source
[10] = test system: Mus musculus; test: Compound was tested for cognitive activity by measuring retention for passive avoidance learning in mice at dose 0.15 mg/kg; format: functional, organism-based; set-up: dose 0.15 mg/kg; in short: as §3
[11] = organism: Mus musculus
[12] = test system: Mus musculus; test: Compound was tested for cognitive activity by measuring retention for passive avoidance learning in mice at dose 1.25 mg/kg; format: functional, organism-based; set-up: dose 1.25 mg/kg; in short: as §3
[13] = test system: Mus musculus; test: Compound was tested for cognitive activity by measuring retention for passive avoidance learning in mice at dose 10 mg/kg; format: functional, organism-based; set-up: dose 10 mg/kg; in short: as §3
[14] = test system: Mus musculus; test: Compound was tested for lethality in mice at a dose 80 mg/kg intraperitoneally; L denotes lethal at this dose; format: functional, organism-based; set-up: dose 80 mg/kg
In short: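 Male CF-1 mice, 20 per group, were given the agent i.p. as an aqueous solution or methocel suspension 1 h before passive-avoidance training. The table entry L marks a dose that killed the animals.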

[15] = test system: Mus musculus; test: Compound was tested for cognitive activity by measuring retention for passive avoidance learning in mice at dose 40 mg/kg; format: functional, organism-based; set-up: dose 40 mg/kg; in short: as §1
[16] = test system: Mus musculus; test: Compound was tested for cognitive activity by measuring retention for passive avoidance learning in mice at dose 20 mg/kg; format: functional, organism-based; set-up: dose 20 mg/kg; in short: as §1
[17] = organism: Mus musculus; remark: listed apart in the source
[18] = test system: Mus musculus; test: Compound was tested for cognitive activity by measuring retention for passive avoidance learning in mice at dose 20 mg/kg i; format: functional, organism-based; set-up: dose 20 mg/kg; in short: as §3
[19] = test system: Mus musculus; test: Compound was tested for cognitive activity by measuring retention for passive avoidance learning in mice at dose 2.5 mg/kg; format: functional, organism-based; set-up: dose 2.5 mg/kg; in short: as §3
[20] = organism: Mus musculus; remark: listed apart in the source

| SMILES | Retention [1] | Retention [2] | Retention [3] | Retention [4] | Retention [5] | also measured |
| --- | --- | --- | --- | --- | --- | --- |
| c1cncc(Oc2cccnc2)c1 | 85% | 100% | 55% |  |  |  |
| [O-][n+]1cccc(Oc2ccc[n+]([O-])c2)c1 | 90% | 90% | 60% | 75% | 60% | Retention [6]: 65% |
| Clc1ccc(Oc2cccnc2)cc1 | 80% | 30% | 65% | 65% | 70% | Retention [6]: 55% |
| Clc1ccccc1Oc1cccnc1 | 95% | 80% | 40% | 45% | 40% | Retention [6]: 60% |
| COc1cc2c(cc1OC)C1CC(=O)C(CC(C)C)CN1CC2 (stereo not drawn) |  |  |  | 59% | 63% | Retention [7]: 33% |
| Cc1cncc(Oc2ccccc2)c1 | 70% | 80% | 45% |  |  |  |
| c1ccc(Oc2cccnc2)cc1 | 100% | 70% | 35% | 90% | 90% | Retention [6]: 65% |
| O=C1C[C@@H]2OCC=C3CN4CC[C@]56c7ccccc7N1[C@H]5[C@H]2[C@H]3C[C@H]46 |  |  |  |  |  | Retention [8]: 70%; Retention [9]: 75% |
| CC(N)Cc1ccccc1 (stereo not drawn) |  |  |  | 70% | 75% |  |
| CN1C(=O)CN=C(c2ccccc2)c2cc(Cl)ccc21 |  |  |  | 53% | 40% | Retention [7]: 41% |
| O=c1[nH]c2ccccc2n1C1CCN(CCCC(c2ccc(F)cc2)c2ccc(F)cc2)CC1 |  |  |  |  |  | Retention [8]: 40%; Retention [10]: 43%; Retention [9]: 27% |
| Fc1cccc(Oc2cccnc2)c1 | 90% | 55% | 55% | 75% | 75% | Retention [6]: 65% |
| Fc1ccccc1Oc1cccnc1 | 90% | 85% | 50% | 65% | 80% | Retention [6]: 60% |
| [O-][n+]1cccc(Oc2cccnc2)c1 | 85% | 85% | 85% | 45% | 65% | Retention [6]: 60% |
| Cc1ccncc1Oc1ccccc1 | 75% | 85% | 15% |  |  |  |
| CN1CCC[C@H]1c1cccnc1 |  |  |  |  | 27% | Retention [8]: 70%; Retention [11]: Lethal; Retention [12]: 53%; Retention [9]: 75% |
| CCCC(C)C1(CC)C(=O)NC(=O)NC1=O (stereo not drawn) |  |  |  | 40% | 7% | Retention [9]: 23% |
| COC(=O)C(c1ccccc1)C1CCCCN1 (stereo not drawn) |  | 87% |  | 50% | 50% | Retention [13]: 65%; Retention [7]: 90% |
| CN1[C@@H]2C[C@@H](OC(=O)[C@H](CO)c3ccccc3)C[C@H]1[C@@H]1O[C@@H]12 |  |  |  |  |  | Retention [8]: 65%; Retention [10]: 65%; Retention [12]: 35%; Retention [9]: 30% |
| c1ccc(Oc2ccncc2)cc1 | 70% | 65% | 0% |  |  |  |
| c1ccc(Oc2ccccn2)cc1 | 65% | 50% | 30% |  |  |  |
| CCOc1ccccc1Oc1cccnc1 | 70% | 70% | 65% |  |  |  |
| C1CCc2nnnn2CC1 |  | 80% |  |  |  | Retention [14]: Lethal at this dose; Retention [13]: 65%; Retention [15]: 80%; Retention [7]: 80% |
| Cc1ncccc1Oc1ccccc1[N+](=O)[O-] | 85% | 70% | 35% | 70% | 70% |  |

| SMILES | Retention [1] | Retention [2] | Retention [3] | Retention [4] | Retention [5] | also measured |
| --- | --- | --- | --- | --- | --- | --- |
| [O-][n+]1cccc(Oc2ccccc2)c1 | 40% | 20% | 0% |  |  |  |
| COc1ccc(Oc2cccnc2)cc1 | 78% | 75% | 35% |  |  |  |
| NC1=NC(=O)C(c2ccccc2)O1 (stereo not drawn) |  | 83% | 77% |  |  | Retention [13]: 70%; Retention [15]: 83%; Retention [7]: 30% |
| Brc1ccc(Oc2cccnc2)cc1 | 90% | 70% | 85% | 75% | 70% | Retention [6]: 75% |
| COc1cccc(Oc2cccnc2)c1 | 55% | 55% | 20% |  |  |  |
| Cc1ncccc1Oc1ccccc1N | 65% | 45% | 40% |  |  |  |
| [Cl-].[Li+] |  |  | 38% | 84% | 70% | Retention [13]: 31%; Retention [15]: 23%; Retention [9]: 60%; Retention [7]: 0% |
| O=[N+]([O-])c1ccccc1Oc1cccnc1 | 60% | 90% | 50% |  |  |  |
| Brc1ccccc1Oc1cccnc1 | 65% |  |  |  |  | Retention [16]: 50% |
| CNC(=O)Oc1ccc2c(c1)[C@]1(C)CCN(C)[C@@H]1N2C |  |  |  |  |  | Retention [8]: 35%; Retention [10]: 45%; Retention [17]: Lethal |
| FC(F)(F)c1cccc(Oc2cccnc2)c1 | 30% | 55% |  |  |  |  |
| Cn1c(=O)c2c(ncn2C)n(C)c1=O |  |  | 0% | 87% | 37% | Retention [13]: 3%; Retention [15]: 3%; Retention [9]: 70%; Retention [7]: 37% |
| CCC1(C)CC(=O)NC1=O (stereo not drawn) |  |  | 95% |  |  | Retention [13]: 63%; Retention [15]: 70%; Retention [18]: 90% |
| C[C@H](N)Cc1ccccc1 |  |  |  |  |  | Retention [8]: 80%; Retention [19]: 65%; Retention [10]: 45%; Retention [12]: 60%; Retention [9]: 100% |
| C=C(C)[C@@H]1[C@H]2OC(=O)[C@@H]1[C@]1(O)C[C@H]3OC34C(=O)O[C@H]2[C@@]41C.CC(C)(O)[C@@H]1[C@H]2OC(=O)[C@@H]1[C@]1(O)C[C@H]3OC34C(=O)O[C@H]2[C@@]41C (stereo partly drawn) |  |  |  |  | 80% | Retention [8]: 65%; Retention [12]: 90%; Retention [9]: 80%; Retention [7]: 70% |
| O=C1NC(=O)C(c2ccccc2)(c2ccccc2)N1 |  |  | 15% | 85% | 75% | Retention [13]: 43%; Retention [15]: 50%; Retention [18]: 55%; Retention [7]: 90% |
| c1ccc(Sc2cccnc2)cc1 | 80% | 85% | 85% |  |  |  |
| Nc1ccccc1Oc1cccnc1 | 80% | 65% | 55% |  | 70% |  |
| CN(C)CCCN1c2ccccc2CCc2ccccc21 |  | 77% |  |  |  | Retention [13]: 80%; Retention [15]: 72%; Retention [7]: 65% |
| N[C@@H]1C[C@H]1c1ccccc1.N[C@H]1C[C@@H]1c1ccccc1 |  | 55% |  |  |  | Retention [13]: 80%; Retention [20]: Lethal at this dose; Retention [7]: 75% |
| Clc1cccc(Oc2cccnc2)c1 | 60% | 60% | 0% |  |  |  |
| CN(C)CCCN1c2ccccc2Sc2ccc(Cl)cc21 |  |  |  | 70% | 70% | Retention [7]: 20% |
| Fc1ccc(Oc2cccnc2)cc1 | 95% | 80% | 50% | 60% | 85% | Retention [6]: 35% |
| COC(=O)c1cccc(Oc2cccnc2)c1 | 70% | 60% | 55% |  |  |  |
